Laboratory results as given in ChEMBL document CHEMBL1156469 (2007).
Activity calls are given as the source filed them. No cut-off for these calls is given here.

What was measured:
[1] = tested on: Osteoblast; assay: Effect on matrix metalloprotease 13 gene expression in rat primary osteoblast cells assessed as expression ratio of treated to untreated control by microarray analysis; assay type: functional
Summary of the method: (§1)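 Resveratrol-treated and vehicle-treated primary osteoblasts were profiled on a mouse osteogenesis-focused cDNA array (GEArray Q series) built to track gene expression during osteogenic differentiation. Each gene's signal in treated cells was expressed as a ratio to untreated control.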

[2] = tested on: Osteoblast; assay: Effect on scavenger receptor B2 gene expression in rat primary osteoblast cells assessed as expression ratio of treated to untreated control by microarray analysis; assay type: functional; summary of the method: as §1
[3] = tested on: Osteoblast; assay: Effect on tumor necrosis factor gene expression in rat primary osteoblast cells assessed as expression ratio of treated to untreated control by microarray analysis; assay type: functional
Summary of the method: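 GEArray Q series Mouse Osteogenesis cDNA array profiling osteogenic-differentiation genes in treated versus vehicle-treated primary osteoblasts.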

[4] = tested on: Osteoblast; assay: Increase in osteocalcin mRNA levels in rat primary osteoblast cells at 1 uM after 72 hrs by RT-PCR; assay type: functional, cell-based
Summary of the method: (§2)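 Cells treated with 1 μm for 72 h; osteocalcin and osteopontin mRNA by RT-PCR, 30 cycles (95/52/72 °C, 1 min each), ethidium bromide–stained agarose gels; repeated at least twice from at least two cDNA preparations.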

[5] = biological target: Forkhead box protein O3 (Homo sapiens) (UniProt O43524); assay: Enhancement of FOXO3a activity in human MDA-MB-231 cells transfected with dominant negative Akt mutant; assay type: cell-based
Summary of the method: (§3)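 MDA-MB-231 cells transfected with vector, constitutively active Akt or dominant negative Akt, treated ± compound; analyzed by Western blotting and BMP-2 promoter luciferase activity.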

[6] = tested on: Osteoblast; assay: Effect on procollagen 9 alpha 3 gene expression in rat primary osteoblast cells assessed as expression ratio of treated to untreated control by microarray analysis; assay type: functional; summary of the method: as §1
[7] = Reversal of increase in pBMP2 expression in mouse MC3T3-E1 cells expressing small interfering RNA for FOXA1 protein at 1 uM by luciferase method; assay type: functional, cell-based
[8] = tested on: MDA-MB-231; assay: Antiproliferative activity against human MDA-MB-231 cells at 1 uM by flow cytometry; assay type: functional, cell-based
Summary of the method: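 Proliferation was measured by DNA flow cytometry. Incubations were run in triplicate across three separate experiments, and values are means ± S.D.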

[9] = tested on: Osteoblast; assay: Effect on cathepsin K gene expression in rat primary osteoblast cells assessed as expression ratio of treated to untreated control by microarray analysis; assay type: functional
[10] = tested on: Osteoblast; assay: Effect on integrin alpha 2b gene expression in rat primary osteoblast cells assessed as expression ratio of treated to untreated control by microarray analysis; assay type: functional; summary of the method: as §1
[11] = tested on: MDA-MB-231; assay: Induction of FOXO3a nuclear accumulation in human MDA-MB-231 cells FOXO3a-specific small interfering RNA xenografted in nude mice at 10 mg/kg for 2 days; assay type: functional, organism-based; parameters: dose 10 mg/kg
[12] = tested on: Osteoblast; assay: Inhibition of etoposide-induced apoptosis in rat primary osteoblast cells after 24 hrs by flow cytometry; assay type: functional, cell-based
Summary of the method: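 Cells washed in PBS, held 30 min in 0.5% Triton X-100/PBS/0.05% RNase A, then propidium iodide (50 μg/ml) added and kept on ice 15–30 min. Apoptosis is the hypodiploid fraction below the G0/G1 peak, by flow cytometry. Run in triplicate and repeated on three occasions.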

[13] = biological target: T1, Alkaline phosphatase (Mus musculus) (UniProt Q9EQ79); assay: Inhibition of induction of ALP activity in mouse MC3T3-E1 cells at 1 uM after 48 hrs in presence of noggin; assay type: cell-based
T1 sequence (whole entry): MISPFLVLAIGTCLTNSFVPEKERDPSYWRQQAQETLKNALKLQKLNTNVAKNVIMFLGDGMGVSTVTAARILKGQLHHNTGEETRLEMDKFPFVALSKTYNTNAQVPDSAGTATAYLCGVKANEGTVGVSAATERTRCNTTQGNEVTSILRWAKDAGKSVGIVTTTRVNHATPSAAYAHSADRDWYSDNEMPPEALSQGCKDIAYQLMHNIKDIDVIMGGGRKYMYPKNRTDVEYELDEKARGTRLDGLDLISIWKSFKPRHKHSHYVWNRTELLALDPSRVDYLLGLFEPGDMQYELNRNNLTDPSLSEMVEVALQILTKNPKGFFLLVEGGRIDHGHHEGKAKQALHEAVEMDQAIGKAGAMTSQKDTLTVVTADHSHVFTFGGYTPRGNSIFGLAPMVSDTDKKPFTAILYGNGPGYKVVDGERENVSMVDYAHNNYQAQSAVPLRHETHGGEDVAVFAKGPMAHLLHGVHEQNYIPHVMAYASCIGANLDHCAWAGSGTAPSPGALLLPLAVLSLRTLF

[14] = tested on: MC3T3-E1; assay: Reversal of increase in ER.DNA complex in mouse MC3T3-E1 cells at 1 uM by RT-PCR in presence of PP2; assay type: functional, cell-based
Summary of the method: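 BMP-2 promoter quantified by real-time PCR (45 cycles, 61 °C anneal), reported as IP-to-input Ct ratio. DN-Src by 3 μg vector, PP2 at 10 μM; ICI182780 and tamoxifen at indicated concentrations.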

[15] = biological target: Alkaline phosphatase (Rattus norvegicus) (UniProt Q9JKS8); assay: Increase in ALP activity in rat primary osteoblast cells at 0.1 to 10 uM after 7 days; assay type: cell-based
[16] = tested on: Rattus norvegicus; assay: Increase in serum BMP2 levels in orally dosed ovariectomized Wistar rat after 10 weeks by ELISA relative to sham operated control; assay type: functional, organism-based
Summary of the method: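 Ovariectomized rats given indicated doses or estrogen by oral feeding; serum BMP-2 by ELISA 10 weeks after surgery; compared with sham-operated group; n = 8/group, means ± S.D.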

[17] = tested on: Osteoblast; assay: Increase in osteopontin mRNA levels in rat primary osteoblast cells at 1 uM after 72 hrs by RT-PCR; assay type: functional, cell-based; summary of the method: as §2
[18] = tested on: Osteoblast; assay: Effect on matrix metalloprotease 2 gene expression in rat primary osteoblast cells assessed as expression ratio of treated to untreated control by microarray analysis; assay type: functional; summary of the method: as §1
[19] = biological target: RAC-alpha serine/threonine-protein kinase (Homo sapiens) (UniProt P31749); assay: Enhancement of Akt inactivation in human MDA-MB-231 cells transfected with dominant negative Akt mutant; assay type: cell-based; summary of the method: as §3
[20] = Reversal of induction in nuclear translocation of ERalpha in mouse MC3T3-E1 cells transfected with dominant-negative mutant Src expression vector at 1 uM; assay type: functional, cell-based
Summary of the method: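 Src phosphorylation, ERα nuclear translocation and BMP-2 protein analysed by Western blot with ECL detection. Three independent experiments.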

[21] = tested on: Osteoblast; assay: Effect on bone morphogenetic protein 1 gene expression in rat primary osteoblast cells assessed as expression ratio of treated to untreated control by microarray analysis; assay type: functional
[22] = tested on: Osteoblast; assay: Effect on procollagen 18alpha 1 gene expression in rat primary osteoblast cells assessed as expression ratio of treated to untreated control by microarray analysis; assay type: functional; summary of the method: as §1
[23] = tested on: MG-63; assay: Increase in osteocalcin mRNA levels in human MG63 cells at 1 uM after 72 hrs by RT-PCR; assay type: functional, cell-based; summary of the method: as §2
[24] = tested on: Osteoblast; assay: Effect on insulin-like growth factor 1 gene expression in rat primary osteoblast cells assessed as expression ratio of treated to untreated control by microarray analysis; assay type: functional; summary of the method: as §1
[25] = tested on: Osteoblast; assay: Effect on fibroblast growth factor receptor 3 gene expression in rat primary osteoblast cells assessed as expression ratio of treated to untreated control by microarray analysis; assay type: functional
[26] = tested on: Osteoblast; assay: Effect on integrin alpha 2 gene expression in rat primary osteoblast cells assessed as expression ratio of treated to untreated control by microarray analysis; assay type: functional; summary of the method: as §1
[27] = tested on: Osteoblast; assay: Reversal of increase in ER.DNA complex in rat primary osteoblast cells transfected with dominant-negative mutant Src expression vector at 1 uM by RT-PCR; assay type: functional, cell-based

Chain of Alkaline phosphatase (Rattus norvegicus) (Q9JKS8 as listed by the source): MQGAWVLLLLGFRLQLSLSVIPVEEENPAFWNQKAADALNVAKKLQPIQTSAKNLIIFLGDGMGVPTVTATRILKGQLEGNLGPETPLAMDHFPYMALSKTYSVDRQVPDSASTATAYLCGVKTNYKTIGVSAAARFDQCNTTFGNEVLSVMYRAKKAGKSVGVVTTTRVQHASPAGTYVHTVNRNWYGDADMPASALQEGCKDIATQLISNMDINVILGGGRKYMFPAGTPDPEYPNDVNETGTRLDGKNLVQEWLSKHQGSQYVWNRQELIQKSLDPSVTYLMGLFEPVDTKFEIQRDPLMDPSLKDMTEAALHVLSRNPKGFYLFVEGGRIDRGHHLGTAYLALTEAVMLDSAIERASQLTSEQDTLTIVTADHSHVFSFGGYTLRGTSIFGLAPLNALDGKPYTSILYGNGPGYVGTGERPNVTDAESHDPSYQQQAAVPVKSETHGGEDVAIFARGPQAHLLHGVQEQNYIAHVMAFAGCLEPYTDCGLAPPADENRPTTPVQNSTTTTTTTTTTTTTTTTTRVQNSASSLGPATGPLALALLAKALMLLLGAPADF
Chain of Forkhead box protein O3 (Homo sapiens) (O43524 whole entry): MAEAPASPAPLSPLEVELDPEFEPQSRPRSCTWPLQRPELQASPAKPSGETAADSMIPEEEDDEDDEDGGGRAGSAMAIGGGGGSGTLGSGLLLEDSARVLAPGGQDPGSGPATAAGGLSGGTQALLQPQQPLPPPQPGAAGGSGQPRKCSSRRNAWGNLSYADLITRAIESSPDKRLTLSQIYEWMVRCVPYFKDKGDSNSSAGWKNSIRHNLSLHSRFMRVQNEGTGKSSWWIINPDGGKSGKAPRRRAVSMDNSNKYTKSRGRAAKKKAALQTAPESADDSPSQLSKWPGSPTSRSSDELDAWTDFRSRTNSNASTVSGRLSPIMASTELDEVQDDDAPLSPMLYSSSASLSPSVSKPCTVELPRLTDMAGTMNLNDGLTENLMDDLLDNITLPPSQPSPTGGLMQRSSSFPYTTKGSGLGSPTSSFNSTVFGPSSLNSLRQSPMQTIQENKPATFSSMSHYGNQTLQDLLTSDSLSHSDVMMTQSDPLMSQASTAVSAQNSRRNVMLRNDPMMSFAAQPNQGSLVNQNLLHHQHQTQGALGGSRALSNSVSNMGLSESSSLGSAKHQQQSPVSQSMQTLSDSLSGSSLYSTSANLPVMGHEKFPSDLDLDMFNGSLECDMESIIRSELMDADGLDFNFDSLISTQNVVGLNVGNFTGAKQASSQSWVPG
Chain of RAC-alpha serine/threonine-protein kinase (Homo sapiens) (P31749 whole entry): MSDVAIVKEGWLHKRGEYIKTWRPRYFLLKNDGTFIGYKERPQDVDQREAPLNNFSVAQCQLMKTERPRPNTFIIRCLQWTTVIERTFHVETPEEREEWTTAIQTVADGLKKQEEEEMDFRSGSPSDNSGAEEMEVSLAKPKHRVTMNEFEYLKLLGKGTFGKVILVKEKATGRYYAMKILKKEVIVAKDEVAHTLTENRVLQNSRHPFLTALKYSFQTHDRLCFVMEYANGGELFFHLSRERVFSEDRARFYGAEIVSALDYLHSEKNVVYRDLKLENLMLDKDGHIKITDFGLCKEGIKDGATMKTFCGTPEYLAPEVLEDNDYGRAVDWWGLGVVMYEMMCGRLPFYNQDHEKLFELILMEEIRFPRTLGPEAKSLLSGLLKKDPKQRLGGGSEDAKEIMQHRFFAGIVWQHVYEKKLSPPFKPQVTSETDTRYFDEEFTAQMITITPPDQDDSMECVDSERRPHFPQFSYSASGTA

SMILES: Oc1ccc(/C=C/c2cc(O)cc(O)c2)cc1 [RESVERATROL]
- Ratio [1]: 0.64
- Ratio [2]: 0.65
- Ratio [3]: 0.46
- Activity [4]: Active
- Activity [5]: Active
- Ratio [6]: 6.67
- Activity [7]: Active
- Activity [8]: Active
- Ratio [9]: 5.6
- Ratio [10]: 0.57
- Activity [11]: Active
- Activity [12]: Active
- Activity [13]: Active
- Activity [14]: Active
- Activity [15]: Active
- Activity [16]: Active
- Activity [17]: Active
- Ratio [18]: 0.46
- Activity [19]: Active
- Activity [20]: Active
- Ratio [21]: 1.5
- Ratio [22]: 3.16
- Activity [23]: Active
- Ratio [24]: 4.54
- Ratio [25]: 0.9
- Ratio [26]: 2.24
- Activity [27]: Active
